According to ChEMBL document CHEMBL1152836, “10H-Phenothiazines: a new class of enzyme inhibitors for inflammatory diseases” (Eur J Med Chem, 2009):

Tests used:
[1] = biological target: Glutathione hydrolase 1 proenzyme (Homo sapiens, UniProt P19440); test: Inhibition of gamma-glutamyltranspeptidase by colorimetric assay
How it was run: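 Colorimetric read-out at 405 nm by a standard procedure. IC50 is the substrate concentration giving 50% inhibition of enzyme activity. Values are the average of three independent experiments (n = 3).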

[2] = Inhibition of prostaglandin synthetase
How it was run: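 Isolated soya bean lipoxygenase was the enzyme source. Arachidonic acid metabolites (prostaglandin E, leukotrienes) were analysed by reverse-phase ODS-18 HPLC with acetonitrile:water 70:30 mobile phase, detection at 280 nm. IC50 is the substrate concentration giving 50% inhibition. Values are the average of three independent experiments (n = 3).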

[3] = Inhibition of phosphodiesterase assessed as production of inorganic phosphate
How it was run: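 Activity measured as inorganic phosphate released with 5'-nucleotidase present in excess. IC50 is the substrate concentration giving 50% inhibition of enzyme activity. Values are the average of three independent experiments (n = 3).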

[4] = Inhibition of superoxide dismutase assessed as inhibition of superoxide generation by spectrophotometry
How it was run: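 Superoxide generation measured in a cell-membrane-free system by spectrophotometry at 340 nm. IC50 is the substrate concentration giving 50% inhibition of enzyme activity. Values are the average of three independent experiments (n = 3).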

Chain of Glutathione hydrolase 1 proenzyme (P19440 1-380 limits assumed): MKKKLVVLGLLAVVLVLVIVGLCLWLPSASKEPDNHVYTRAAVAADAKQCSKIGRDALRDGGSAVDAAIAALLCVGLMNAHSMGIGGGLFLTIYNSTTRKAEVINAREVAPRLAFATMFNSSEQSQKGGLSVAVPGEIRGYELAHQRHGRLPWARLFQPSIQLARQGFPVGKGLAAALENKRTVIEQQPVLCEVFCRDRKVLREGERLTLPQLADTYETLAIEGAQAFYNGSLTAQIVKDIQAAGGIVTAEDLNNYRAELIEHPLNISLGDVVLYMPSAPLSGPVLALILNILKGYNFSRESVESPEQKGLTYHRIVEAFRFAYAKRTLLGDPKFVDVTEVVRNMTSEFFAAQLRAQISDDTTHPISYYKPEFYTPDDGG
Chain of Glutathione hydrolase 1 proenzyme (P19440 381-569 limits assumed): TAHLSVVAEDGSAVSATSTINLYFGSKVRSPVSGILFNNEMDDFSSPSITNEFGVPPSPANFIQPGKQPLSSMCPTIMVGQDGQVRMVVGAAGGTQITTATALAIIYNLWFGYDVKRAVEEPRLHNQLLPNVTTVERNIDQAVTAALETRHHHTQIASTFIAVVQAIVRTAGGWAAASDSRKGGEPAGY

Compound | IC50 [1] | IC50 [2] | IC50 [3] | IC50 [4]
CNC(=O)c1c(C)c2c(c(C(=O)NC)c1-c1ccccc1C)Nc1ccccc1S2 | 25 µM | 21 µM | 18 µM | 18 µM
CNC(=O)C1=C(C)C2=C(Nc3ccccc3S2)C(C(=O)NC)C1c1ccccc1 (stereo not drawn) | 20 µM | 18 µM | 16 µM | 15 µM
CNC(=O)C1=C(C)C2=C(Nc3ccccc3S2)C(C(=O)NC)C1c1ccccc1C (stereo not drawn) | 22 µM | 21 µM | 18 µM | 17 µM
CNC(=O)C1=C(C)C2=C(Nc3ccccc3S2)C(C(=O)NC)C1c1ccccc1OC (stereo not drawn) | > 30 µM | 20 µM | > 30 µM | > 30 µM
CNC(=O)C1=C(C)C2=C(Nc3ccccc3S2)C(C(=O)NC)C1c1ccc2c(c1)OCO2 (stereo not drawn) | > 30 µM | 28 µM | > 30 µM | > 30 µM
CNC(=O)c1c(C)c2c(c(C(=O)NC)c1-c1ccc(OC)cc1)Nc1ccccc1S2 | 21 µM | 18 µM | 22 µM | 19 µM
CNC(=O)c1c(C)c2c(c(C(=O)NC)c1-c1ccc3c(c1)OCO3)Nc1ccccc1S2 | 18 µM | 24 µM | 20 µM | 20 µM
CNC(=O)C1=C(C)C2=C(Nc3ccccc3S2)C(C(=O)NC)C1c1ccc(OC)cc1 (stereo not drawn) | 25 µM | 20 µM | 21 µM | 18 µM
CNC(=O)c1c(C)c2c(c(C(=O)NC)c1-c1ccccc1Cl)Nc1ccccc1S2 | 18 µM | 15 µM | 15 µM | 20 µM
CNC(=O)C1=C(C)C2=C(Nc3ccccc3S2)C(C(=O)NC)C1c1ccccc1Cl (stereo not drawn) | 19 µM | 16 µM | 13 µM | 18 µM
CC(=O)Oc1ccccc1C(=O)O [ASPIRIN] | 36 µM | 24 µM | 22 µM | 28 µM

Second part, the compound after the results:

IC50 [1] | IC50 [2] | IC50 [3] | IC50 [4] | Compound
20 µM | 23 µM | 18 µM | 18 µM | CNC(=O)c1c(C)c2c(c(C(=O)NC)c1-c1ccc(Cl)cc1)Nc1ccccc1S2
> 35 µM | 28 µM | 26 µM | 31 µM | CNC(=O)C1=C(C)C2=C(Nc3ccccc3S2)C(C(=O)NC)C1c1ccc(Cl)cc1 (stereo not drawn)
36 µM | 28 µM | > 30 µM | 32 µM | CNC(=O)C1=C(C)C2=C(Nc3ccccc3S2)C(C(=O)NC)C1c1ccc([N+](=O)[O-])cc1 (stereo not drawn)
20 µM | 18 µM | – | 14 µM | CNC(=O)c1c(C)c2c(c(C(=O)NC)c1-c1ccccc1)Nc1ccccc1S2
28 µM | 22 µM | 25 µM | > 30 µM | CNC(=O)c1c(C)c2c(c(C(=O)NC)c1-c1ccccc1OC)Nc1ccccc1S2
